Laboratory results from ChEMBL document CHEMBL4715780, “Biological evaluation of tetracationic compounds based on two 1,4-diazabicyclo[2.2.2]octane moieties connected by different linkers” (Bioorg Med Chem, 2016).

Legend:
Pseudomonas aeruginosa [1] = experiment: Bactericidal activity against Pseudomonas aeruginosa ATCC 9027 assessed as colony forming unit at 2.5 ug/ml measured at 22 hrs by time kill assay (reference value: 1.7 x 10^9 CFU/ml); assay type: functional; conditions: dose 2.5 µg/ml
Method in brief: (§1)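 Overnight Pseudomonas aeruginosa culture adjusted in Mueller–Hinton broth to about 2.5 × 10⁵ CFU/mL. Compound added at 2.5, 5 or 10 µg/mL, then incubated at 37 °C with shaking (580 rpm) for 22 h. Viable colonies counted on plates at 2, 4, 6, 8 and 22 h. Quantification limit 100 CFU/mL; triplicate.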

Pseudomonas aeruginosa [2] = experiment: Bactericidal activity against Pseudomonas aeruginosa ATCC 9027 assessed as reduction in colony forming unit at 2.5 ug/ml measured at 8 hrs by time kill assay relative to control; assay type: functional; design: scale not given: the % may be the effect or the level left; conditions: dose 2.5 µg/ml; method in brief: as §1
Pseudomonas aeruginosa [3] = experiment: Bactericidal activity against Pseudomonas aeruginosa ATCC 9027 assessed as reduction in colony forming unit at 10 ug/ml measured at 8 hrs by time kill assay relative to control; assay type: functional; design: scale not given: the % may be the effect or the level left; conditions: dose 10 µg/ml; method in brief: as §1
Staphylococcus aureus [4] = experiment: Antibacterial activity against methicillin-resistant Staphylococcus aureus CEMTC 707 assessed as concentration required to inhibit visible growth by CLSI protocol based serial microdilution method; assay type: functional
Staphylococcus aureus [5] = experiment: Bactericidal activity against […] Staphylococcus aureus ATCC 25923 assessed as colony forming unit at 2.5 ug/ml measured at 4 hrs by time kill assay (reference value: 7.8 x 10^6 CFU/ml); assay type: functional; conditions: dose 2.5 µg/ml
Method in brief: (§2)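 S. aureus overnight culture was adjusted in MHB to ~8 × 10⁵ CFU/mL. Compound was added and the mixture incubated at 37 °C with shaking (580 rpm) for 22 h. Aliquots were plated for colony counts at 2, 4, 6, 8 and 22 h, with a quantification limit of 100 CFU/mL. Runs were done in triplicate.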

Pseudomonas aeruginosa [6] = experiment: Bactericidal activity against Pseudomonas aeruginosa ATCC 9027 assessed as colony forming unit at 5 ug/ml measured at 2 hrs by time kill assay (reference value: 3.6 x 10^5 CFU/ml); assay type: functional; conditions: dose 5 µg/ml; method in brief: as §1
Staphylococcus aureus [7] = experiment: Bactericidal activity against […] Staphylococcus aureus ATCC 25923 assessed as colony forming unit at 5 ug/ml measured at 6 hrs by time kill assay (reference value: 1.2 x 10^6 CFU/ml); assay type: functional; conditions: dose 5 µg/ml; method in brief: as §2
Staphylococcus aureus [8] = experiment: Antibacterial activity against methicillin-resistant Staphylococcus aureus CEMTC 1732 assessed as bacterial growth inhibition by CLSI protocol based serial microdilution method; assay type: functional
Candida albicans = experiment: Antifungal activity against Candida albicans CEMTC 34 assessed as fungal growth inhibition by CLSI protocol based serial microdilution method; assay type: functional
Method in brief: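 Candida albicans grown in Sabouraud dextrose broth with two-fold serial compound dilutions from water stocks; final inoculum about 5 × 10⁵ CFU/mL. Incubated at 37 °C with orbital shaking (580 rpm). MIC is the lowest concentration preventing growth, by absorbance at 595 nm. MFC is the lowest concentration with no visible growth. Duplicates in two separate experiments.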

[9] = Selectivity index, ratio of CC50 for HEK293T cells assessed as reduction in cell viability measured after 24 hrs by MTT assay to MIC for Enterococcus faecalis ATCC 51299 assessed as bacterial growth inhibition by CLSI protocol based serial microdilution method; assay type: toxicity; conditions: human, read-out: Selectivity Index
Pseudomonas aeruginosa [10] = experiment: Bactericidal activity against Pseudomonas aeruginosa ATCC 9027 assessed as reduction in colony forming unit at 5 ug/ml measured at 2 hrs by time kill assay relative to control; assay type: functional; design: scale not given: the % may be the effect or the level left; conditions: dose 5 µg/ml; method in brief: as §1
Staphylococcus aureus [11] = experiment: Bactericidal activity against […] Staphylococcus aureus ATCC 25923 assessed as colony forming unit at 5 ug/ml measured at 2 hrs by time kill assay (reference value: 10^6 CFU/ml); assay type: functional; conditions: dose 5 µg/ml; method in brief: as §2
Staphylococcus aureus [12] = experiment: Bactericidal activity against […] Staphylococcus aureus ATCC 25923 assessed as colony forming unit at 5 ug/ml measured at 8 hrs by time kill assay (reference value: 2.7 x 10^8 CFU/ml); assay type: functional; conditions: dose 5 µg/ml; method in brief: as §2
Proteus vulgaris [13] = experiment: Antibacterial activity against Proteus vulgaris ATCC 6380 assessed as bacterial growth inhibition by CLSI protocol based serial microdilution method; assay type: functional
Staphylococcus aureus [14] = experiment: Bactericidal activity against […] Staphylococcus aureus ATCC 25923 assessed as colony forming unit at 2.5 ug/ml measured at 2 hrs by time kill assay (reference value: 10^6 CFU/ml); assay type: functional; conditions: dose 2.5 µg/ml; method in brief: as §2
Citrobacter freundii [15] = experiment: Antibacterial activity against Citrobacter freundii ATCC 8090 assessed as concentration required to inhibit visible growth by CLSI protocol based serial microdilution method; assay type: functional
Enterococcus faecalis = experiment: Antibacterial activity against Enterococcus faecalis ATCC 51299 assessed as bacterial growth inhibition by CLSI protocol based serial microdilution method; assay type: functional
Staphylococcus aureus [16] = experiment: Antibacterial activity against methicillin-resistant Staphylococcus aureus CEMTC 1733 assessed as concentration required to inhibit visible growth by CLSI protocol based serial microdilution method; assay type: functional
Staphylococcus aureus [17] = experiment: Antibacterial activity against […] Staphylococcus aureus ATCC 25923 assessed as bacterial growth inhibition by CLSI protocol based serial microdilution method; assay type: functional
Pseudomonas aeruginosa [18] = experiment: Antibacterial activity against Pseudomonas aeruginosa ATCC 9027 assessed as concentration required to inhibit visible growth by CLSI protocol based serial microdilution method; assay type: functional
Proteus vulgaris [19] = experiment: Antibacterial activity against Proteus vulgaris ATCC 6380 assessed as concentration required to inhibit visible growth by CLSI protocol based serial microdilution method; assay type: functional
Pseudomonas aeruginosa [20] = experiment: Bactericidal activity against Pseudomonas aeruginosa ATCC 9027 assessed as reduction in colony forming unit at 10 ug/ml measured at 4 hrs by time kill assay relative to control; assay type: functional; design: scale not given: the % may be the effect or the level left; conditions: dose 10 µg/ml; method in brief: as §1
Citrobacter freundii [21] = experiment: Antibacterial activity against Citrobacter freundii ATCC 8090 assessed as bacterial growth inhibition by CLSI protocol based serial microdilution method; assay type: functional
Pseudomonas aeruginosa [22] = experiment: Bactericidal activity against Pseudomonas aeruginosa ATCC 9027 assessed as reduction in colony forming unit at 2.5 ug/ml measured at 22 hrs by time kill assay relative to control; assay type: functional; design: scale not given: the % may be the effect or the level left; conditions: dose 2.5 µg/ml; method in brief: as §1
[23] = Cytotoxicity against human MCF7 cells assessed as reduction in cell viability measured after 24 hrs by MTT assay; assay type: cell-based
Method in brief: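 HEK293T or MCF-7 cells in IMDM with 10% FBS, seeded at 20,000 per well and grown overnight. Compounds at […] in fresh medium for 24 h at 37 °C, 5% CO₂. MTT then added for 4 h, precipitate dissolved overnight in SDS-HCl, absorbance read at 570 nm. Viability expressed relative to untreated cells, giving CC₅₀. Duplicate wells, at least two independent repeats.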

[24] = Selectivity index, ratio of CC50 for MDCK cells to EC50 for Influenza A virus (A/Puerto Rico/8/34 (H1N1)) infected in MDCK cells; assay type: toxicity, cell-based; conditions: dog, read-out: Ratio CC50/EC50
Method in brief: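 Ratio of CC₅₀ to EC₅₀, both in MDCK cells, with cytotoxicity run in parallel with the antiviral assay. EC₅₀ is the concentration halving virus production (0.3 log₁₀ EID₅₀ titre drop). It was obtained after 1 h compound pre-incubation, infection, 48 h at 37 °C, and hemagglutination read-out with 1% chicken erythrocytes.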

Staphylococcus aureus [25] = experiment: Antibacterial activity against methicillin-resistant Staphylococcus aureus CEMTC 1850 assessed as concentration required to inhibit visible growth by CLSI protocol based serial microdilution method; assay type: functional
Staphylococcus aureus [26] = experiment: Antibacterial activity against methicillin-resistant Staphylococcus aureus CEMTC 1733 assessed as bacterial growth inhibition by CLSI protocol based serial microdilution method; assay type: functional

| Compound | Activity (Pseudomonas aeruginosa [1]) [CFU/ml] | Activity (Pseudomonas aeruginosa [2]) | Activity (Pseudomonas aeruginosa [3]) | MBC (Staphylococcus aureus [4]) [µg/mL] | Activity (Staphylococcus aureus [5]) [CFU/ml] | Activity (Pseudomonas aeruginosa [6]) [CFU/ml] | Activity (Staphylococcus aureus [7]) [CFU/ml] | MIC (Staphylococcus aureus [8]) [µg/mL] | MIC (Candida albicans) [µg/mL] | selectivity ratio at 24 h [9] | Activity (Pseudomonas aeruginosa [10]) | Activity (Staphylococcus aureus [11]) [CFU/ml] | Activity (Staphylococcus aureus [12]) [CFU/ml] | MIC (Proteus vulgaris [13]) [µg/mL] | Activity (Staphylococcus aureus [14]) [CFU/ml] | MBC (Citrobacter freundii [15]) [µg/mL] | MIC (Enterococcus faecalis) [µg/mL] | MBC (Staphylococcus aureus [16]) [µg/mL] | MIC (Staphylococcus aureus [17]) [µg/mL] | MBC (Pseudomonas aeruginosa [18]) [µg/mL] | other results |
| --- | --- | --- | --- | --- | --- | --- | --- | --- | --- | --- | --- | --- | --- | --- | --- | --- | --- | --- | --- | --- | --- |
| CCCCCCCCCCCC[N+]12CC[N+](Cc3ccccc3C[N+]34CC[N+](CCCCCCCCCCCC)(CC3)CC4)(CC1)CC2 | 100 | >=99.9% | >=99.9% | 1 | <100 | 130 | <100 | 0.5 | 3.1 | 5 | >=99.9% | <100 | <100 | 100 | 1000 | 1.6 | 0.8 | 1 | 0.6 | 3.1 | MBC (Proteus vulgaris [19]): > 100 µg/mL; Activity (Pseudomonas aeruginosa [20]): >=99.9%; MIC (Citrobacter freundii [21]): 1.6 µg/mL; Activity (Pseudomonas aeruginosa [22]): >=99.9%; CC50 at 24 h [23]: 4 µg/mL; selectivity ratio [24]: 2; MBC (Staphylococcus aureus [25]): 1 µg/mL; MIC (Staphylococcus aureus [26]): 1 µg/mL |
| CCCCCCCCCCCC[N+]12CC[N+](CCC[N+]34CC[N+](CCCCCCCCCCCC)(CC3)CC4)(CC1)CC2 | <100 | >=99.9% | >=99.9% | 1 | <100 | <100 | <100 | 0.5 | 3.1 | 4 | >=99.9% | <100 | <100 | 100 | 330 | 3.1 | 1.6 | 1 | 0.3 | 3.1 | MBC (Proteus vulgaris [19]): > 100 µg/mL; Activity (Pseudomonas aeruginosa [20]): >=99.9%; MIC (Citrobacter freundii [21]): 1.6 µg/mL; Activity (Pseudomonas aeruginosa [22]): >=99.9%; CC50 at 24 h [23]: 5 µg/mL; selectivity ratio [24]: 7; MBC (Staphylococcus aureus [25]): 1 µg/mL; MIC (Staphylococcus aureus [26]): 1 µg/mL |
